In the library only some 1.8% were active in any assay of this set; here they are far more common.
Ecoli rRNA inh – reduced GFP signal of wild-type E. coli, primary screen, bacterial rRNA inhibitor project, GFP/RFP fluorescence, OD600, single point; GFP signal change (wild-type ribosome), % (concentration not given with the values); AID 720706, 2013; E. coli WT GFP vs humanized-ribosome RFP mutants, 24 h; stronger effect = lower value; DMSO median 0, no signal -100; actives 1.6% (n = 350,000);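 active means significant combined selectivity score with lowered wild-type GFP, culture density cut under 30%, mutant RFP and density less affected; inactive means any of these conditions unmet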
MT1-MMP act inh – blockers of MT1-MMP proenzyme processing, primary screen, HT1080 RFP-PRO-GFP cells, GFP/RFP fluorescence. Matrix metalloproteinase-14 (Homo sapiens), P50281. GFP/RFP ratio fluorescence, overnight; percent of plate control window, DMSO zero. actives 0.061% (n = 360,000). GFP/RFP ratio change, % at 20 µM;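 active means GFP/RFP ratio change of at least 30% with cell ATP level not reduced by more than half and red fluorescence within 50% of control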
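Assay system: HT1080 RFP-PRO-GFP cells | Dosing: 20 µM single dose, 1% DMSO | Incubation: Cells overnight before dosing, compound overnight, 37 °C, 5% CO2 | Evaluation: GFP/RFP fluorescence ratio | Control set: DMSO-only wells and HT1080 RFP-L50D-GFP cell wells as references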
iPSC survival up – enhancers of single-cell hiPSC survival, primary screen, ATPlite luminescence. 100% = ROCK inhibitor wells, 0% = DMSO. survival enhancement, % at 20 µM. actives 0.044% (n = 360,000); in the data active means survival enhancement above about 18%;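 further: cells exposed to compounds for 16 hours before the ATP read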
Cneo AK release – Cryptococcus neoformans cell lysis inducers, primary screen, AK release luminescence, single concentration | lysis activity, % at 15 µM | C. neoformans lysis, adenylate kinase release luminescence, 4 h; normalised: neutral wells 0, clomiphene wells 100 | actives 0.2% (n = 360,000);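 active means mean lysis activity across replicates of at least 80%, whatever share of replicates individually reach that level; inactive means mean lysis activity below 80%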
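Material: C. neoformans cells | Amount: Yeast cell density of 5 × 10^6 cells/mL | Medium: Fresh YPD growth medium | Dosing: Single dose | Times: Static 4 h at 37 °C with compound, 1 h detection | Detection: AK luminescence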
DAGLB inhibitor – DAGLB lipase inhibitors, primary screen, biochemical, fluorescence, HTS. inhibition, % at 5.17 µM. Diacylglycerol lipase-beta (Homo sapiens), Q8NCG7. HEK293T DAGLB membrane lysate, EnzChek fluorogenic substrate. actives 0.059% (n = 340,000); in the data active means inhibition above about 34%;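 further: 0% = enzyme with vehicle and 100% = wells lacking enzyme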
Target sequence (Q8NCG7 whole entry, looked up): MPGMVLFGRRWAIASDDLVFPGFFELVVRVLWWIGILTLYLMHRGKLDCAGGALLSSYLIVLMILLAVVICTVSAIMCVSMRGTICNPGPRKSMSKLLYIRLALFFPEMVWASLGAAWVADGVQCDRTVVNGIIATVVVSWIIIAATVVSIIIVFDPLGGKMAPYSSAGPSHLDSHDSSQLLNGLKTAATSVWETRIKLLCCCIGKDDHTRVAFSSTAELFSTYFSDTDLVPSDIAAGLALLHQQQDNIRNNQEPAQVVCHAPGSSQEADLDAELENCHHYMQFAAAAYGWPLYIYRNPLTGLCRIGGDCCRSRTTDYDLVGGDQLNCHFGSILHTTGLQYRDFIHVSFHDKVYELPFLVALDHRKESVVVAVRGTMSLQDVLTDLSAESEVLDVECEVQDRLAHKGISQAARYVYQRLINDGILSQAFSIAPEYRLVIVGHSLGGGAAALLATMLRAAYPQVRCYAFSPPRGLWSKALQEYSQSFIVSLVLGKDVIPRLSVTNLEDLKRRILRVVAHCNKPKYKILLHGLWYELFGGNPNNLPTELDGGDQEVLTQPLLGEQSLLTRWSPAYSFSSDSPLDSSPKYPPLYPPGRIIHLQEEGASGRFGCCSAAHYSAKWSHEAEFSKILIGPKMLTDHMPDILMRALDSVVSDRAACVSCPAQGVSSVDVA
SKN-1 block – suppressors of acrylamide-induced Pgst-4::GFP reporter in worms, primary screen, SKN-1 inhibitor project, whole organism, uHTS, GFP/RFP fluorescence ratio, strain VP596. C. elegans VP596 Pgst-4::GFP/RFP ratio, 24 h. inhibition, % at 21.8 µM. actives 0.49% (n = 360,000). AID 624304, 2012;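 active means interference check ratio from 0.5 to 1.5 plus GFP to RFP signal ratio inhibition reaching or exceeding a fixed threshold, cut at about 30% in these data, passing the limit was not always enough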
AID977621 – growth inhibition of wild-type GFP E. coli, dose response, H69 mutant RFP, cherry-pick | activity change, negative = inhibition at 50 µM | 1,900 tested, under 10 active | E. coli wild-type GFP strain growth, fluorescence, 24 h | shares compounds with Ecoli rRNA inh | AID 977621, 2014;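 active means Wild-type ribosome reporter drop at least double the humanized mutant ribosome reporter drop, growth loss under a set limit; inconclusive means no clear call, values can overlap the other calls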;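 further: wild-type GFP and H69 mutant RFP strains grown together 50/50 in each well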
AID977628 – E. coli growth inhibition, wild-type GFP versus h24 humanized RFP strain, dose response, h24 mutant RFP vs wild-type GFP, cherry-pick; AID 977628, 2014; 1,900 tested, under 10 active; activity change, negative = inhibition at 50 µM; shares compounds with Ecoli rRNA inh; E. coli WT GFP strain growth, fluorescence, 24 h;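 active means compound lowering the normal-ribosome reporter at least twice as much as the humanized-ribosome reporter, growth loss under a set limit; inconclusive means no clear call, values can overlap the other calls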;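 further: wild-type GFP and h24 humanized RFP strains co-cultured 1 to 1 per well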
* = called active by the depositor; ? = inconclusive; . = no result shown; ! = not active in a repeat.

SMILES	Ecoli rRNA inh	MT1-MMP act inh	iPSC survival up	Cneo AK release	DAGLB inhibitor	SKN-1 block	AID977621	AID977628
CCCNC(=O)N1C[C@H](C)[C@H](OC)CN(C)C(=O)c2cc(NC(=O)CCC)ccc2OC[C@H]1C	-2	.	.	1	.	.	.	.
Cc1ccc2cccc(OCc3ccccc3)c2n1	-26*	1	1	3	.	3	-10	-8
COc1cccc(CNC(=O)C[C@@H]2C=C[C@@H](NC(C)=O)[C@@H](CO)O2)c1	2	.	.	1	.	.	.	.
N#CCOc1nc(N2CCOCC2)nc(N2CCOCC2)n1	.	13	-2	3	2	15	.	.
COCc1nnc(NC(=O)c2ccc(S(=O)(=O)N3CCCC3)cc2)o1	-23*	-2	0	1	0	11	-16	.
COC(=O)c1ccc(OS(=O)(=O)c2ccc(NC(C)=O)cc2)cc1	-21*	-3	0	.	-2	-4	.	?
O=C(Nc1ccc(F)c(Cl)c1)C1CC2CCC1C2 (stereo not drawn)	-28*	-5	0	-1	-6	13	4.3	5
O=C(C[n+]1ccc(Cc2ccccc2)cc1)Nc1ccc([N+](=O)[O-])cc1Cl	-31*	1	0	.	1	-2	-6.5	-6.8
NCC[C@H]1CC[C@@H](NC(=O)C2CC2)[C@@H](CO)O1	-1	.	.	.	.	.	.	.
O=C(C[C@H]1C[C@@H]2c3cc(NC(=O)C4CCC4)ccc3O[C@@H]2[C@@H](CO)O1)NCc1cccc(F)c1	-9	.	.	1	.	.	.	.
C[C@H]1CN([C@@H](C)CO)C(=O)CCCn2nncc2CO[C@@H]1CN(C)Cc1ccccc1C(F)(F)F	-18*!	16	-2	1	0	9	-1.5	?
CCCC(=O)N1c2ccccc2C(=C2SC(C(=O)OC)=C(C(=O)OC)S2)C(=S)C1(C)C	.	13	-2	2	-3	-7	.	.
O=C(C1CCCC1)N1CC2(C1)[C@@H](c1ccccc1)[C@@H](CO)N2Cc1cncnc1	1	.	.	.	.	.	.	.
O=C(/C=C/c1ccccc1)CC(O)(c1ccccc1)C(F)(F)F (stereo not drawn)	.	-21	-2	2	14	3	.	.
COc1ccc(CNC(=O)Cc2cn(C)c3ccccc23)c(OC)c1	-24*	1	0	4	0	-6	-1.1	-6.3
Cc1noc(C)c1NC(=O)Nc1ccc2c(c1)C(=O)N([C@H](C)CO)C[C@H](C)[C@@H](CN(C)C(=O)Nc1ccc3c(c1)OCO3)OCCCC[C@H](C)O2	-3	.	.	-2	.	.	-7.7	?
C=CCn1c(SCC(=O)c2c(N)n(C3CC3)c(=O)[nH]c2=O)nnc1-c1ccoc1C	1	1	0	0	3	13	.	.
O=C(CSCc1ccc(Br)cc1)NCc1ccccn1	-19*	1	0	2	-4	3	1.9	0.69
O=C(C[C@H]1CC[C@H]2[C@@H](COC[C@@H](O)CN2C(=O)Nc2ccc(F)cc2)O1)NC1Cc2ccccc2C1	-4	.	.	50	.	.	.	.
COc1ccc2c(CC(=O)NCc3ccc4c(c3)OCO4)coc2c1	-25*	7	0	-10	2	10	2.3	?
CCCNC(=O)Nc1ccc2c(c1)C(=O)N(C)C[C@@H](OC)[C@H](C)CN(CC1CCCC1)[C@@H](C)CO2	0	.	.	.	.	.	.	.
N#Cc1cccc(-c2ccc3c(c2)[C@@H]2[C@@H](CCN2S(=O)(=O)c2cccc(F)c2)[C@H](CO)N3)c1	-19*	.	.	-2	.	.	?	.
Cc1ccc(CSCC(=O)Nc2ccccc2F)cc1	-23*	0	0	1	-9	11	-4.5	?
C[C@H](CO)N1C[C@H](C)[C@H](CN(C)Cc2ccccc2O)OCc2cn(nn2)CCCC1=O	3	.	.	-1	.	.	.	.
CC1(C(=O)NS(=O)(=O)c2cccc(Cl)c2)CCN1C(=O)C1(c2ccc(Cl)cc2)CCC1 (stereo not drawn)	-16*	4	2	-1	.	15	-15	.
SMILES	Ecoli rRNA inh	MT1-MMP act inh	iPSC survival up	Cneo AK release	DAGLB inhibitor	SKN-1 block	AID977621	AID977628
CCC(C(=O)Nc1ccsc1C(=O)OC)c1ccccc1 (stereo not drawn)	-29*	-8	0	.	-10	14	-12	-5.7
O=C1N[C@@H](Cc2ccccc2)COC(=O)[C@H](Cc2ccc(F)cc2)C/C=C\C[C@H]1CC(=O)N(CCO)Cc1ccccc1	-19*	-5	-2	-1	0	3	.	?
COc1ccc(S(=O)(=O)N(C)C[C@H]2OCCCC[C@H](C)Oc3ccc(NC(=O)Nc4ccccc4)cc3C(=O)N([C@@H](C)CO)C[C@H]2C)cc1	2	.	.	-3	.	.	.	.
O=C(COC(=O)C1CC2C=CC1C2)Nc1ccc([N+](=O)[O-])cc1 (stereo not drawn)	-31*	2	-2	-1	0	24	-17	-12
Cc1cc2ccccc2n1CCNC(=O)Cc1ccccc1	5	43	1	0	2	42	.	.
CCOC(=O)C1CCCN(Cc2c(Cl)cccc2Cl)C1 (stereo not drawn)	-23*	-2	-1	5	-8	2	-14	-11
CC(=O)c1ccc(OCC(=O)Nc2ccc3c(c2)CCC3)cc1	-26*	2	-2	.	-2	-5	-5.5	-5.3
Clc1ccc2nc(CN3CCCc4ccccc43)cn2c1	-20*!	-11	-1	16	2	-1	-8.9	.
O=C(O)c1cc(-c2ccc(Cl)s2)nc2ccccc12	-27*	3	0	.	3	7	-13	?
C[C@@H]1CN([C@H](C)CO)S(=O)(=O)c2ccc(C#Cc3ccccc3F)cc2O[C@H]1CN(C)C	6	.	.	7	.	.	.	.

Assay outcomes (PubChem BioAssay)
